Reference: PubChem BioAssay AID588750 (Vanderbilt Specialized Chemistry Center, 2011)

target: Muscarinic acetylcholine receptor M3 (Rattus norvegicus) (UniProt P08483); experiment: rat M3 receptor positive allosteric modulation, dose response, selectivity assay for M4 PAM project, CHO cells, Fluo-4 calcium mobilization (AID 588750); details: CHO rat M3, Fluo-4 calcium mobilization; series mostly up to 30 µM; percent of ACh max: at the top concentration
Outline: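 Material: CHO cells with stable rat M3 receptor. Probe or stimulus: acetylcholine at EC20, followed by acetylcholine at EC80. Doses: test compound in 0.3% DMSO final. Times: compound pre-incubation 144 s before ACh EC20, read at 37 °C. Technique: Fluo-4 AM calcium flux, kinetic fluorescence. Controls: 1 mM ACh maximum.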

Percent of ACh max, inactive:
Cc1nc2sc(C(=O)NC3CC3)c(N)c2c(C)c1Cl 19.5, Cc1nc2sc(C(=O)NCc3ccccc3)c(N)c2c(C)c1Cl 14.2 [at 37.4 µM], Cc1nc2sc(C(=O)NCc3cccnc3)c(N)c2c(C)c1Cl 13.5 [at 45.3 µM], Cc1nc2sc(C(=O)NCc3nccs3)c(N)c2c(C)c1Cl 20.6, Cc1nc2sc(C(=O)NCCc3ccncc3)c(N)c2c(C)c1Cl 19.2, Cc1nc2sc(C(=O)NCc3ccncc3)c(N)c2c(C)c1Cl 16.7 [at 45.3 µM], Cc1nc2sc(C(=O)NCc3ccc4c(c3)OCO4)c(N)c2c(C)c1Cl 14.8 [at 36.8 µM], Cc1nc2sc(C(=O)NCc3ccncn3)c(N)c2c(C)c1Cl 17.7, Cc1nc2sc(C(=O)NCc3cccc(F)c3F)c(N)c2c(C)c1Cl 15.9
